Results: ChEMBL document CHEMBL1641558, “A novel series of potent and selective EP(4) receptor ligands: facile modulation of agonism and antagonism” (Bioorg Med Chem Lett, 2011)
Activity calls are given as the source filed them. No cut-off for these calls is given here.

Legend:
Hepatocyte [1] = assay: Oxidative metabolism in rat hepatocytes assessed as protein covalent binding per mg of protein after 2 hrs; assay type: ADME, cell-based
Hepatocyte [2] = assay: Oxidative metabolism in human hepatocytes assessed as protein covalent binding per mg of protein after 2 hrs; assay type: ADME, cell-based
Rattus norvegicus [3] = organism: Rattus norvegicus; assay: covalent protein labeling in rat assessed per mg of protein; assay type: ADME, organism-based; conditions: in vivo
[4] = Drug excretion in rat bile assessed as total radioactivity after 24 hrs; assay type: ADME; conditions: in vivo
Rattus norvegicus [5] = assay: Antiinflammatory activity in rat assessed as inhibition of complete Freund's adjuvant-induced paw swelling at 0.6 mg/kg administered daily once 9 days after adjuvant challenge measured on day 18
[6] = target: T1, Prostaglandin E2 receptor EP4 subtype (Homo sapiens, UniProt P35408); assay: Antagonist activity at human prostanoid EP4 receptor expressed in HEK293 cells assessed as inhibition of PGE2-induced cAMP accumulation by scintillation proximity assay; assay type: functional, cell-based
How it was run: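 HEK293 cells expressing EP4 receptors. Antagonism is read as inhibition of PGE2-evoked rise in intracellular cAMP, reported as IC50. Agonism is read as cAMP elevation in the same cells without PGE2, reported as EC50.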

Homo sapiens [7] = organism: Homo sapiens; assay: Selectivity ratio of Ki for human prostanoid EP2 receptor to Ki for human prostanoid EP4
Rattus norvegicus [8] = assay: Analgesic activity against carrageenan-induced mechanical hyperalgesia in rat assessed as paw withdrawal latency at 10 mg/kg; assay type: functional
How it was run: (§1)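 Rats given carrageenan injection into the paw at t = 0 h, test article dosed at t = 2 h. At t = 3 h mechanical pressure is applied to the paw and paw withdrawal latency is recorded. Statistics by one-way ANOVA with Dunnett's test versus vehicle control.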

[9] = target: T1, Prostaglandin E2 receptor EP4 subtype; assay: Displacement of [3H]PGE2 from human prostanoid EP4 receptor expressed in HEK293-EBNA cells after 60 mins by scintillation counting; assay type: cell-based
[10] = Metabolic stability in rat hepatocytes assessed as parent compound remaining after 2 hrs; assay type: ADME, cell-based, Hepatocyte; conditions: read-out: Stability
How it was run: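 Incubation with rat hepatocytes for 2 h. The mixture is analysed by LC/MS for percent parent remaining and metabolite identity.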

Homo sapiens [11] = organism: Homo sapiens; assay: Selectivity ratio of Ki for human prostanoid TP receptor to Ki for human prostanoid EP4
Homo sapiens [12] = organism: Homo sapiens; assay: Selectivity ratio of Ki for human prostanoid EP1 receptor to Ki for human prostanoid EP4
[13] = Clearance in rat at 20 mg/kg, po and 5 mg/kg, iv; assay type: ADME, organism-based; conditions: in vivo
How it was run: (§2)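 Rat pharmacokinetics with potassium salts, given 20 mg/kg orally in 0.5% methocel and 5 mg/kg intravenously in 60% PEG 200. Half-life, oral bioavailability and clearance derived from these dosings.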

Homo sapiens [14] = organism: Homo sapiens; assay: Selectivity ratio of Ki for human prostanoid FP receptor to Ki for human prostanoid EP4
Homo sapiens [15] = organism: Homo sapiens; assay: Selectivity ratio of Ki for human prostanoid EP3 receptor to Ki for human prostanoid EP4
Rattus norvegicus [16] = organism: Rattus norvegicus; assay: Analgesic activity against carrageenan-induced mechanical hyperalgesia in rat assessed as paw withdrawal latency; assay type: functional, organism-based; how it was run: as §1
Rattus norvegicus [17] = assay: Antiinflammatory activity in rat assessed as inhibition of complete Freund's adjuvant-induced paw swelling administered daily once 9 days after adjuvant challenge measured on day 18; assay type: functional, organism-based
How it was run: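 Adjuvant arthritis in rats: complete Freund's adjuvant injected into the left hind paw on day 0. Dosing once daily for 9 days, starting on day 9. Secondary paw volume measured on day 18. Percent inhibition is calculated from the difference between each treated group (n = 7/group) and vehicle control; SEM reported.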

Homo sapiens [18] = organism: Homo sapiens; assay: Selectivity ratio of Ki for human prostanoid DP receptor to Ki for human prostanoid EP4
Homo sapiens [19] = organism: Homo sapiens; assay: Selectivity ratio of Ki for human prostanoid IP receptor to Ki for human prostanoid EP4
[20] = Bioavailability in rat at 20 mg/kg, po and 5 mg/kg, iv; assay type: ADME, organism-based; conditions: in vivo; how it was run: as §2
[21] = Half life in rat at 20 mg/kg, po and 5 mg/kg, iv; assay type: ADME, organism-based; conditions: in vivo; how it was run: as §2

T1 sequence (P35408 whole entry): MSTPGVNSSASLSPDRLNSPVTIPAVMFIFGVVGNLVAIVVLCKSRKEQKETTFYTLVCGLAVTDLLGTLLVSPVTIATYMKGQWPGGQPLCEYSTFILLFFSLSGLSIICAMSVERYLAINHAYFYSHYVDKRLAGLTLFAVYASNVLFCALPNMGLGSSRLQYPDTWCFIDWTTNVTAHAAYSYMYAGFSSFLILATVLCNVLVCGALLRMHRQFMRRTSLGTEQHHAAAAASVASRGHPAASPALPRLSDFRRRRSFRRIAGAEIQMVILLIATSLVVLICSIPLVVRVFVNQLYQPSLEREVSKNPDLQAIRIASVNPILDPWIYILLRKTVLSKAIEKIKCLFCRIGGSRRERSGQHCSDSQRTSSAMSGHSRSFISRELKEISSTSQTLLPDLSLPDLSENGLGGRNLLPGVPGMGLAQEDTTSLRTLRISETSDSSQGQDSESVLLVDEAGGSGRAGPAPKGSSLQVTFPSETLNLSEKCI

[3H]c1cc2c(c(C(=O)N[C@@H](C)c3ccc(C(=O)O)cc3)c1)N(Cc1ccc(C(F)(F)F)cc1)CC2
Activity (Hepatocyte [1]): 56 pmolequiv/mg | Activity (Hepatocyte [2]): 28 pmolequiv/mg | Activity (Rattus norvegicus [3]): 5 pmol | Activity [4]: 86%

C[C@H](NC(=O)c1cccc2c1N(Cc1ccc(C(F)(F)F)cc1)CC2)c1ccc(C(=O)O)cc1
inhibition (Rattus norvegicus [5]): Active | IC50 [6]: 2.1 nM | Ratio Ki (Homo sapiens [7]): > 1000 | Activity (Rattus norvegicus [8]): 64% | Ki [9]: 0.37 nM | remaining at 2 h [10]: 36% | Ratio Ki (Homo sapiens [11]): > 1000 | Ratio Ki (Homo sapiens [12]): > 1000 | clearance [13]: 11 mL/min/kg | Ratio Ki (Homo sapiens [14]): > 1000 | Ratio Ki (Homo sapiens [15]): > 1000 | Activity (Rattus norvegicus [16]): Dose-dependent effect | inhibition (Rattus norvegicus [17]): Dose-dependent effect | Ratio Ki (Homo sapiens [18]): > 1000 | Ratio Ki (Homo sapiens [19]): > 1000 | bioavailability [20]: 48% | half-life [21]: 4.1 h
